Source: PMC5084670 (Cancer Science, 2016)
Marks after values point to notes of the source that are not given here.

Experiment: Phase I dose-escalation study: safety, adverse events
Type: in vivo, human
In short: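 Oral test compound was given once daily in 28-day cycles after a 7-day single-dose run-in, in Japanese and Hong Kong/Taiwan groups escalated separately. Toxicity was graded by CTCAE v3.0 using laboratory tests, physical examination, vital signs, weight and periodic ECG. DLTs were grade 3–4 events over the run-in plus cycle 1. MTD was set by an adaptive Bayesian logistic regression model with overdose control.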

[1] = group 1, 400 mg q.d. (n = 12), All grades
[2] = group 1, 400 mg q.d. (n = 12), Grade 3
[3] = group 1, 400 mg q.d. (n = 12), Grade 4
[4] = group 1, 600 mg q.d. (n = 9), All grades
[5] = group 1, 600 mg q.d. (n = 9), Grade 3
[6] = group 1, 600 mg q.d. (n = 9), Grade 4
[7] = group 1, All patients (n = 21), All grades
[8] = group 1, All patients (n = 21), Grade 3
[9] = group 1, All patients (n = 21), Grade 4
[10] = group 2, 400 mg q.d. (n = 12), All grades

## Cc1c(C(=O)Nc2ccc(N3C[C@@H](C)O[C@@H](C)C3)nc2)cccc1-c1ccc(OC(F)(F)F)cc1 [Sonidegib]
A patient receiving 600 mg
  Maximum CK level: 40 400 IU/L
  Myoglobin level at maximum CK level: 5320 ng/mL
Both groups
  Deaths: no deaths were reported
Both groups, East Asian patients
  Recommended dose (RD): 400 mg q.d.
During the course of treatment
  Changes in electrocardiogram parameters: No clinically significant changes
Group 1 (Japanese)
  Recommended dose (RD): 400 mg q.d.
Group 1 (Japanese), 400 mg qd, N = 12
  Grade 3 /4 Creatine kinase elevation during all study period: 2 (17) ^† n (%)
Group 1 (Japanese), 600 mg qd, N = 9
  Grade 3 /4 Creatine kinase elevation during all study period: 5 (56) ^† n (%)
Group 1 (Japanese), All patients, N = 21
  Grade 3 /4 Creatine kinase elevation during all study period: 7 (33) n (%)
Group 1, 400 mg
  DLT in cycle 1 (creatine kinase elevation): single DLT
[1]
  Alopecia (drug-related adverse event): 2 (17) n (%)
  Blood creatine kinase increased (drug-related adverse event): 2 (17) n (%)
  Decreased level of consciousness (drug-related adverse event): 0 (0) n (%)
  Dysgeusia (drug-related adverse event): 1 (8) n (%)
  Fatigue (drug-related adverse event): 2 (17) n (%)
  Hepatic function abnormal (drug-related adverse event): 2 (17) n (%)
  Hyperglycemia (drug-related adverse event): 0 (0) n (%)
  Lymphopenia (drug-related adverse event): 0 (0) n (%)
  Muscle spasms (drug-related adverse event): 1 (8) n (%)
  Muscle weakness (drug-related adverse event): 0 (0) n (%)
  Myalgia (drug-related adverse event): 2 (17) n (%)
  Myoglobin blood increased (drug-related adverse event): 0 (0) n (%)
  Nausea (drug-related adverse event): 1 (8) n (%)
  Rhabdomyolysis (drug-related adverse event): 1 (8) n (%)
[2]
  Alopecia (drug-related adverse event): 0 (0) n (%)
  Blood creatine kinase increased (drug-related adverse event): 1 (8) n (%)
  Decreased level of consciousness (drug-related adverse event): 0 (0) n (%)
  Dysgeusia (drug-related adverse event): 0 (0) n (%)
  Fatigue (drug-related adverse event): 0 (0) n (%)
  Hepatic function abnormal (drug-related adverse event): 1 (8) n (%)
  Hyperglycemia (drug-related adverse event): 0 (0) n (%)
  Lymphopenia (drug-related adverse event): 0 (0) n (%)
  Muscle spasms (drug-related adverse event): 0 (0) n (%)
  Muscle weakness (drug-related adverse event): 0 (0) n (%)
  Myalgia (drug-related adverse event): 0 (0) n (%)
  Myoglobin blood increased (drug-related adverse event): 0 (0) n (%)
  Nausea (drug-related adverse event): 0 (0) n (%)
  Rhabdomyolysis (drug-related adverse event): 0 (0) n (%)
[3]
  Alopecia (drug-related adverse event): 0 (0) n (%)
  Blood creatine kinase increased (drug-related adverse event): 0 (0) n (%)
  Decreased level of consciousness (drug-related adverse event): 0 (0) n (%)
  Dysgeusia (drug-related adverse event): 0 (0) n (%)
  Fatigue (drug-related adverse event): 0 (0) n (%)
  Hepatic function abnormal (drug-related adverse event): 0 (0) n (%)
  Hyperglycemia (drug-related adverse event): 0 (0) n (%)
  Lymphopenia (drug-related adverse event): 0 (0) n (%)
  Muscle spasms (drug-related adverse event): 0 (0) n (%)
  Muscle weakness (drug-related adverse event): 0 (0) n (%)
  Myalgia (drug-related adverse event): 0 (0) n (%)
  Myoglobin blood increased (drug-related adverse event): 0 (0) n (%)
  Nausea (drug-related adverse event): 0 (0) n (%)
  Rhabdomyolysis (drug-related adverse event): 1 (8) n (%)
Group 1, 600 mg
  Additional patients with grade 3 or 4 CK elevation after cycle 1: four
  DLT in cycle 1 (creatine kinase elevation): single DLT
[4]
  Alopecia (drug-related adverse event): 2 (22) n (%)
  Blood creatine kinase increased (drug-related adverse event): 5 (56) n (%)
  Decreased level of consciousness (drug-related adverse event): 1 (11) n (%)
  Dysgeusia (drug-related adverse event): 2 (22) n (%)
  Fatigue (drug-related adverse event): 2 (22) n (%)
  Hepatic function abnormal (drug-related adverse event): 3 (33) n (%)
  Hyperglycemia (drug-related adverse event): 1 (11) n (%)
  Lymphopenia (drug-related adverse event): 1 (11) n (%)
  Muscle spasms (drug-related adverse event): 1 (11) n (%)
  Muscle weakness (drug-related adverse event): 1 (11) n (%)
  Myalgia (drug-related adverse event): 4 (44) n (%)
  Myoglobin blood increased (drug-related adverse event): 1 (11) n (%)
  Nausea (drug-related adverse event): 2 (22) n (%)
  Rhabdomyolysis (drug-related adverse event): 1 (11) n (%)
[5]
  Alopecia (drug-related adverse event): 0 (0) n (%)
  Blood creatine kinase increased (drug-related adverse event): 2 (22) n (%)
  Decreased level of consciousness (drug-related adverse event): 0 (0) n (%)
  Dysgeusia (drug-related adverse event): 0 (0) n (%)
  Fatigue (drug-related adverse event): 0 (0) n (%)
  Hepatic function abnormal (drug-related adverse event): 1 (11) n (%)
  Hyperglycemia (drug-related adverse event): 1 (11) n (%)
  Lymphopenia (drug-related adverse event): 1 (11) n (%)
  Muscle spasms (drug-related adverse event): 0 (0) n (%)
  Muscle weakness (drug-related adverse event): 1 (11) n (%)
  Myalgia (drug-related adverse event): 0 (0) n (%)
  Myoglobin blood increased (drug-related adverse event): 1 (11) n (%)
  Nausea (drug-related adverse event): 0 (0) n (%)
  Rhabdomyolysis (drug-related adverse event): 1 (11) n (%)
[6]
  Alopecia (drug-related adverse event): 0 (0) n (%)
  Blood creatine kinase increased (drug-related adverse event): 2 (22) n (%)
  Decreased level of consciousness (drug-related adverse event): 1 (11) n (%)
  Dysgeusia (drug-related adverse event): 0 (0) n (%)
  Fatigue (drug-related adverse event): 0 (0) n (%)
  Hepatic function abnormal (drug-related adverse event): 1 (11) n (%)
  Hyperglycemia (drug-related adverse event): 0 (0) n (%)
  Lymphopenia (drug-related adverse event): 0 (0) n (%)
  Muscle spasms (drug-related adverse event): 0 (0) n (%)
  Muscle weakness (drug-related adverse event): 0 (0) n (%)
  Myalgia (drug-related adverse event): 0 (0) n (%)
  Myoglobin blood increased (drug-related adverse event): 0 (0) n (%)
  Nausea (drug-related adverse event): 0 (0) n (%)
  Rhabdomyolysis (drug-related adverse event): 0 (0) n (%)
[7]
  Alopecia (drug-related adverse event): 4 (19) n (%)
  Blood creatine kinase increased (drug-related adverse event): 7 (33) n (%)
  Decreased level of consciousness (drug-related adverse event): 1 (5) n (%)
  Dysgeusia (drug-related adverse event): 3 (14) n (%)
  Fatigue (drug-related adverse event): 4 (19) n (%)
  Hepatic function abnormal (drug-related adverse event): 5 (24) n (%)
  Hyperglycemia (drug-related adverse event): 1 (5) n (%)
  Lymphopenia (drug-related adverse event): 1 (5) n (%)
  Muscle spasms (drug-related adverse event): 2 (10) n (%)
  Muscle weakness (drug-related adverse event): 1 (5) n (%)
  Myoglobin blood increased (drug-related adverse event): 1 (5) n (%)
  Nausea (drug-related adverse event): 3 (14) n (%)
  Rhabdomyolysis (drug-related adverse event): 2 (10) n (%)
[8]
  Alopecia (drug-related adverse event): 0 (0) n (%)
  Blood creatine kinase increased (drug-related adverse event): 3 (14) n (%)
  Decreased level of consciousness (drug-related adverse event): 0 (0) n (%)
  Dysgeusia (drug-related adverse event): 0 (0) n (%)
  Fatigue (drug-related adverse event): 0 (0) n (%)
  Hepatic function abnormal (drug-related adverse event): 2 (10) n (%)
  Hyperglycemia (drug-related adverse event): 1 (5) n (%)
  Lymphopenia (drug-related adverse event): 1 (5) n (%)
  Muscle spasms (drug-related adverse event): 0 (0) n (%)
  Muscle weakness (drug-related adverse event): 1 (5) n (%)
  Myalgia (drug-related adverse event): 0 (0) n (%)
  Myoglobin blood increased (drug-related adverse event): 1 (5) n (%)
  Nausea (drug-related adverse event): 0 (0) n (%)
  Rhabdomyolysis (drug-related adverse event): 1 (5) n (%)
[9]
  Alopecia (drug-related adverse event): 0 (0) n (%)
  Blood creatine kinase increased (drug-related adverse event): 2 (10) n (%)
  Decreased level of consciousness (drug-related adverse event): 1 (5) n (%)
  Dysgeusia (drug-related adverse event): 0 (0) n (%)
  Fatigue (drug-related adverse event): 0 (0) n (%)
  Hepatic function abnormal (drug-related adverse event): 1 (5) n (%)
  Hyperglycemia (drug-related adverse event): 0 (0) n (%)
  Lymphopenia (drug-related adverse event): 0 (0) n (%)
  Muscle spasms (drug-related adverse event): 0 (0) n (%)
  Muscle weakness (drug-related adverse event): 0 (0) n (%)
  Myalgia (drug-related adverse event): 0 (0) n (%)
  Myoglobin blood increased (drug-related adverse event): 0 (0) n (%)
  Nausea (drug-related adverse event): 0 (0) n (%)
  Rhabdomyolysis (drug-related adverse event): 1 (5) n (%)
Group 1, all doses
  Drug-related AE: abnormal hepatic function: 24%
  Drug-related AE: fatigue: 19%
  Drug-related AE: increase in CK levels: 33%
  Drug-related AE: myalgia: 29%
Group 1, n = 18
  Patients with at least one AE suspected to be related to sonidegib: 86%
Group 2 (Chinese/Taiwanese)
  Recommended dose (RD): 400 mg q.d.
Group 2 (Chinese/Taiwanese), 400 mg qd, N = 12
  Grade 3 /4 Creatine kinase elevation during all study period: 2 (17) n (%)
Group 2 (Chinese/Taiwanese), 600 mg qd, N = 8
  Grade 3 /4 Creatine kinase elevation during all study period: 1 (13) n (%)
Group 2 (Chinese/Taiwanese), 800 mg qd, N = 4
  Grade 3 /4 Creatine kinase elevation during all study period: 2 (50) n (%)
Group 2 (Chinese/Taiwanese), All patients, N = 24
  Grade 3 /4 Creatine kinase elevation during all study period: 5 (21) n (%)
[10]
  Blood creatine kinase increased (drug-related adverse event): 6 (50) n (%)
  Decreased appetite (drug-related adverse event): 0 (0) n (%)
  Diarrhea (drug-related adverse event): 0 (0) n (%)
  Dizziness (drug-related adverse event): 0 (0) n (%)
